Test results as given in ChEMBL document CHEMBL1143294, “Synthesis and antifungal activity of 1,2,3-triazole containing fluconazole analogues” (Bioorg Med Chem Lett, 2009).
Converted amounts (≈) assume the structure as drawn.

Key:
[1] = Cytotoxicity against human Hep3B cells at 0.001 mg/ml; assay type: cell-based; conditions: hep 3b2
Outline: (§1)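 Antiproliferative assay in human hepatocellular carcinoma Hep3B and human epithelial carcinoma A431 cells. Compounds were tested across 0.001–1 mg/ml.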

[2] = Cytotoxicity against human Hep3B cells; conditions: hep 3b2
Sporothrix schenckii = test: Antimicrobial activity against Sporothrix schenckii by broth microdilution method; assay type: functional, organism-based
Outline: (§2)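 Standard broth microdilution following NCCLS guidelines. MIC and IC50 values were determined.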

Candida parapsilosis = test: Antimicrobial activity against Candida parapsilosis ATCC 22019 by broth microdilution method; assay type: functional, organism-based; conditions: Lodderomyces parapsilosis; outline: as §2
Candida albicans [3] = test: Antimicrobial activity against Candida albicans by broth microdilution method; assay type: functional, organism-based; outline: as §2
A-431 [4] = test: Cytotoxicity against human A431 cells at 1 mg/ml
A-431 [5] = test: Cytotoxicity against human A431 cells at 1 mg/ml; assay type: cell-based; outline: as §1
Aspergillus fumigatus = test: Antimicrobial activity against Aspergillus fumigatus by broth microdilution method; assay type: functional, organism-based; outline: as §2
Cryptococcus neoformans = test: Antimicrobial activity against Cryptococcus neoformans by broth microdilution method; assay type: functional, organism-based; outline: as §2
Candida albicans [6] = test: Antimicrobial activity against Candida albicans infected Swiss mouse assessed as reduction of kidney fungal load at 50 mg/kg, po administered once daily for 7 days measured after 9 days; assay type: functional; parameters: scale not given: the % may be the effect or the level left
Outline: (§3)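 Swiss mice received an intravenous Candida albicans challenge, with five mice per group. Test agent was given orally in PEG 200 once a day for 7 days. Mice were sacrificed on day 9, and kidney fungal burden was counted as CFU/g tissue. Results are expressed as % reduction in CFU relative to the untreated control group.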

[7] = test system: Trichophyton mentagrophytes; test: Antimicrobial activity against Trichophyton mentagrophytes by broth microdilution method; assay type: functional, organism-based; outline: as §2
Candida albicans [8] = test: Antimicrobial activity against Candida albicans infected Swiss mouse assessed as reduction of kidney fungal load at 25 mg/kg, po administered once daily for 7 days measured after 9 days; assay type: functional; parameters: scale not given: the % may be the effect or the level left; outline: as §3
[9] = Cytotoxicity against human Hep3B cells at 0.001 mg/ml; conditions: hep 3b2
A-431 [10] = test: Cytotoxicity against human A431 cells at 0.001 mg/ml; assay type: cell-based; outline: as §1

C[C@H](CCC(=O)OCc1cn(CC(O)(Cn2cncn2)c2ccc(F)cc2F)nn1)[C@H]1CC[C@H]2[C@@H]3CC[C@@H]4C[C@H](O)CC[C@]4(C)[C@H]3C[C@H](O)[C@]12C (some centres not stated)
Activity [1]: Non-toxic | Activity [2]: Non-toxic | IC50 (Sporothrix schenckii): 0.76 µg/mL (≈ 1.07 µM) | MIC (Sporothrix schenckii): 0.84 µg/mL (≈ 1.18 µM) | IC50 (Candida parapsilosis): 0.38 µg/mL (≈ 0.535 µM) | MIC (Candida parapsilosis): 0.396 µg/mL (≈ 0.557 µM) | IC50 (Candida albicans [3]): < 0.001 µg/mL | MIC (Candida albicans [3]): < 0.001 µg/mL | Activity (A-431 [4]): Toxic | Activity (A-431 [5]): Toxic | IC50 (Aspergillus fumigatus): 6.24 µg/mL (≈ 8.78 µM) | MIC (Aspergillus fumigatus): > 50 µg/mL | IC50 (Cryptococcus neoformans): < 0.001 µg/mL | MIC (Cryptococcus neoformans): 0.01 µg/mL (≈ 0.0141 µM) | Activity (Candida albicans [6]): 38.2% | IC50 [7]: 46.5 µg/mL (≈ 65.4 µM) | MIC [7]: > 50 µg/mL

OC(Cn1cncn1)(Cn1ccnn1)c1ccc(F)cc1F (configuration not stated)
IC50 (Sporothrix schenckii): 5.77 µg/mL (≈ 18.8 µM) | MIC (Sporothrix schenckii): 10.6 µg/mL (≈ 34.7 µM) | IC50 (Candida parapsilosis): 6.83 µg/mL (≈ 22.3 µM) | MIC (Candida parapsilosis): 12.8 µg/mL (≈ 41.9 µM) | IC50 (Candida albicans [3]): 0.72 µg/mL (≈ 2.35 µM) | MIC (Candida albicans [3]): 1.48 µg/mL (≈ 4.83 µM) | IC50 (Aspergillus fumigatus): > 50 µg/mL | MIC (Aspergillus fumigatus): > 50 µg/mL | IC50 (Cryptococcus neoformans): 0.03 µg/mL (≈ 0.098 µM) | MIC (Cryptococcus neoformans): 0.78 µg/mL (≈ 2.55 µM) | IC50 [7]: 6.45 µg/mL (≈ 21.1 µM) | MIC [7]: 12.2 µg/mL (≈ 39.7 µM)

C[Si](C)(C)c1cn(CC(O)(Cn2cncn2)c2ccc(F)cc2F)nn1 (configuration not stated)
IC50 (Sporothrix schenckii): 3.11 µg/mL (≈ 8.22 µM) | MIC (Sporothrix schenckii): 3.16 µg/mL (≈ 8.35 µM) | IC50 (Candida parapsilosis): 33.1 µg/mL (≈ 87.5 µM) | MIC (Candida parapsilosis): 44.5 µg/mL (≈ 118 µM) | IC50 (Candida albicans [3]): 3.04 µg/mL (≈ 8.03 µM) | MIC (Candida albicans [3]): 3.26 µg/mL (≈ 8.61 µM) | IC50 (Aspergillus fumigatus): 43.2 µg/mL (≈ 114 µM) | MIC (Aspergillus fumigatus): 49.8 µg/mL (≈ 132 µM) | IC50 (Cryptococcus neoformans): 1.01 µg/mL (≈ 2.67 µM) | MIC (Cryptococcus neoformans): 1.56 µg/mL (≈ 4.12 µM) | IC50 [7]: 8.57 µg/mL (≈ 22.6 µM) | MIC [7]: 15.6 µg/mL (≈ 41.1 µM)

CCCCCCCCn1cc(CC(O)(Cn2cncn2)c2ccc(F)cc2F)nn1 (configuration not stated)
Activity (Candida albicans [8]): 41.2% | Activity [1]: Non-toxic | Activity [2]: Non-toxic | IC50 (Sporothrix schenckii): 0.008 µg/mL (≈ 0.0191 µM) | MIC (Sporothrix schenckii): 0.036 µg/mL (≈ 0.086 µM) | IC50 (Candida parapsilosis): 0.002 µg/mL (≈ 0.00478 µM) | MIC (Candida parapsilosis): 0.01 µg/mL (≈ 0.0239 µM) | IC50 (Candida albicans [3]): 0.001 µg/mL (≈ 0.00239 µM) | MIC (Candida albicans [3]): 0.002 µg/mL (≈ 0.00478 µM) | Activity (A-431 [5]): Toxic | IC50 (Aspergillus fumigatus): 0.8 µg/mL (≈ 1.91 µM) | MIC (Aspergillus fumigatus): 1.12 µg/mL (≈ 2.68 µM) | IC50 (Cryptococcus neoformans): < 0.006 µg/mL | MIC (Cryptococcus neoformans): 0.002 µg/mL (≈ 0.00478 µM) | Activity (Candida albicans [6]): 97.4% | IC50 [7]: 0.249 µg/mL (≈ 0.595 µM) | MIC [7]: 0.48 µg/mL (≈ 1.15 µM)

OC(Cc1c[nH]nn1)(Cn1cncn1)c1ccc(F)cc1F (configuration not stated)
IC50 (Sporothrix schenckii): 4.43 µg/mL (≈ 14.5 µM) | MIC (Sporothrix schenckii): 12.4 µg/mL (≈ 40.5 µM) | IC50 (Candida parapsilosis): 16.8 µg/mL (≈ 55 µM) | MIC (Candida parapsilosis): 29.1 µg/mL (≈ 95 µM) | IC50 (Candida albicans [3]): 2.74 µg/mL (≈ 8.95 µM) | MIC (Candida albicans [3]): 3.16 µg/mL (≈ 10.3 µM) | IC50 (Aspergillus fumigatus): > 50 µg/mL | MIC (Aspergillus fumigatus): > 50 µg/mL | IC50 (Cryptococcus neoformans): 0.69 µg/mL (≈ 2.25 µM) | MIC (Cryptococcus neoformans): 3.12 µg/mL (≈ 10.2 µM) | IC50 [7]: 47 µg/mL (≈ 153 µM) | MIC [7]: 49 µg/mL (≈ 160 µM)

C[C@H](CCC(=O)OCc1cn(CC(O)(Cn2cncn2)c2ccc(F)cc2F)nn1)[C@H]1CC[C@H]2[C@@H]3[C@H](O)C[C@@H]4C[C@H](O)CC[C@]4(C)[C@H]3C[C@H](O)[C@]12C (some centres not stated)
Activity [1]: Non-toxic | Activity [9]: Non-toxic | IC50 (Sporothrix schenckii): 11.3 µg/mL (≈ 15.5 µM) | MIC (Sporothrix schenckii): 12.6 µg/mL (≈ 17.3 µM) | IC50 (Candida parapsilosis): 2.93 µg/mL (≈ 4.03 µM) | MIC (Candida parapsilosis): 5.15 µg/mL (≈ 7.09 µM) | IC50 (Candida albicans [3]): 0.35 µg/mL (≈ 0.482 µM) | MIC (Candida albicans [3]): 0.442 µg/mL (≈ 0.608 µM) | Activity (A-431 [4]): Toxic | Activity (A-431 [5]): Toxic | IC50 (Aspergillus fumigatus): 31.2 µg/mL (≈ 43 µM) | MIC (Aspergillus fumigatus): > 50 µg/mL | IC50 (Cryptococcus neoformans): 0.03 µg/mL (≈ 0.0413 µM) | MIC (Cryptococcus neoformans): 0.19 µg/mL (≈ 0.261 µM) | IC50 [7]: 8.9 µg/mL (≈ 12.2 µM) | MIC [7]: 18.4 µg/mL (≈ 25.3 µM)

CCCCCCc1cn(CC(O)(Cn2cncn2)c2ccc(F)cc2F)nn1 (configuration not stated)
Activity [1]: Non-toxic | Activity [2]: Non-toxic | IC50 (Sporothrix schenckii): 0.043 µg/mL (≈ 0.11 µM) | MIC (Sporothrix schenckii): 0.14 µg/mL (≈ 0.359 µM) | IC50 (Candida parapsilosis): 0.12 µg/mL (≈ 0.307 µM) | MIC (Candida parapsilosis): 0.39 µg/mL (≈ 0.999 µM) | IC50 (Candida albicans [3]): 0.018 µg/mL (≈ 0.0461 µM) | MIC (Candida albicans [3]): 0.032 µg/mL (≈ 0.082 µM) | Activity (A-431 [4]): Toxic | Activity (A-431 [5]): Toxic | IC50 (Aspergillus fumigatus): 5 µg/mL (≈ 12.8 µM) | MIC (Aspergillus fumigatus): 6.9 µg/mL (≈ 17.7 µM) | IC50 (Cryptococcus neoformans): < 0.01 µg/mL | MIC (Cryptococcus neoformans): 0.02 µg/mL (≈ 0.0512 µM) | Activity (Candida albicans [6]): 95% | IC50 [7]: 2.46 µg/mL (≈ 6.3 µM) | MIC [7]: 6.72 µg/mL (≈ 17.2 µM)

C[C@@H]1[C@H](O)[C@@H](C)/C=C/C=C/C=C/C=C/C=C/C=C/C=C/[C@H](O[C@@H]2O[C@H](C)[C@@H](O)[C@H](N)[C@@H]2O)C[C@@H]2O[C@](O)(C[C@@H](O)C[C@@H](O)[C@H](O)CC[C@@H](O)C[C@@H](O)CC(=O)O[C@H]1C)C[C@H](O)[C@H]2C(=O)O [AMPHOTERICIN B]
Activity [1]: Non-toxic | Activity [9]: Non-toxic | MIC (Sporothrix schenckii): 0.12 µg/mL (≈ 0.13 µM) | MIC (Candida parapsilosis): 0.12 µg/mL (≈ 0.13 µM) | MIC (Candida albicans [3]): 0.12 µg/mL (≈ 0.13 µM) | Activity (A-431 [4]): Toxic | Activity (A-431 [5]): Toxic | MIC (Aspergillus fumigatus): 0.5 µg/mL (≈ 0.541 µM) | MIC (Cryptococcus neoformans): 0.06 µg/mL (≈ 0.0649 µM) | IC50 [7]: 0.02 µg/mL (≈ 0.0216 µM) | MIC [7]: 0.12 µg/mL (≈ 0.13 µM)

OC(Cn1cncn1)(Cn1cncn1)c1ccc(F)cc1F [FLUCONAZOLE]
Activity [1]: Non-toxic | Activity (A-431 [10]): Toxic | Activity [9]: Non-toxic | MIC (Sporothrix schenckii): 2 µg/mL (≈ 6.53 µM) | MIC (Candida parapsilosis): 1 µg/mL (≈ 3.27 µM) | MIC (Candida albicans [3]): 0.5 µg/mL (≈ 1.63 µM) | Activity (A-431 [5]): Toxic | MIC (Aspergillus fumigatus): 2 µg/mL (≈ 6.53 µM) | IC50 (Cryptococcus neoformans): 0.45 µg/mL (≈ 1.47 µM) | MIC (Cryptococcus neoformans): 1 µg/mL (≈ 3.27 µM) | IC50 [7]: 0.6 µg/mL (≈ 1.96 µM) | MIC [7]: 1 µg/mL (≈ 3.27 µM)

CC(=O)N1CCN(c2ccc(OCC3COC(Cn4ccnc4)(c4ccc(Cl)cc4Cl)O3)cc2)CC1 (configuration not stated) [KETOCONAZOLE]
Activity [1]: Non-toxic | Activity [9]: Non-toxic | IC50 (Sporothrix schenckii): 0.026 µg/mL (≈ 0.0489 µM) | MIC (Sporothrix schenckii): 0.031 µg/mL (≈ 0.0583 µM) | IC50 (Candida parapsilosis): 0.024 µg/mL (≈ 0.0452 µM) | MIC (Candida parapsilosis): 0.031 µg/mL (≈ 0.0583 µM) | IC50 (Candida albicans [3]): 0.001 µg/mL (≈ 0.00188 µM) | MIC (Candida albicans [3]): 0.002 µg/mL (≈ 0.00376 µM) | Activity (A-431 [4]): Toxic | Activity (A-431 [5]): Toxic | IC50 (Aspergillus fumigatus): 0.008 µg/mL (≈ 0.0151 µM) | MIC (Aspergillus fumigatus): 2 µg/mL (≈ 3.76 µM) | IC50 (Cryptococcus neoformans): 0.001 µg/mL (≈ 0.00188 µM) | MIC (Cryptococcus neoformans): 0.001 µg/mL (≈ 0.00188 µM) | IC50 [7]: 2.12 µg/mL (≈ 3.99 µM) | MIC [7]: 4 µg/mL (≈ 7.53 µM)
